# High-throughput results from PubChem BioAssay.
# aDG glyco up – alpha-DG glycosylation activation | activation, % at 10 µM | 360,000 compounds, 0.22% hits | Pro5-aDG cells, alpha-DG glycosylation AlphaScreen (IIH6); 0% Pro5, 100% B10-LARGE cell signal;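 active means activation of at least 8% versus controls, or a plate z-score of at least 8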;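 further: Pro5 are CHO cells carrying HIG-tagged alpha-DG that lacks glycosylation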
# ADAM17 inh – inhibits human ADAM17; P78536; recombinant ADAM17, EDANS/DABCYL FRET peptide cleavage; inhibition, % at 6.95 µM; 370,000 compounds, 0.83% hits; AID 720648;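 active means inhibition above the mean of compounds lying between control limits plus 3 SD, set per campaign, cut at about 8.5% in these data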;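 further: 0% = DMSO-only wells as the low control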
# Target sequence (P78536 215-824 limits assumed): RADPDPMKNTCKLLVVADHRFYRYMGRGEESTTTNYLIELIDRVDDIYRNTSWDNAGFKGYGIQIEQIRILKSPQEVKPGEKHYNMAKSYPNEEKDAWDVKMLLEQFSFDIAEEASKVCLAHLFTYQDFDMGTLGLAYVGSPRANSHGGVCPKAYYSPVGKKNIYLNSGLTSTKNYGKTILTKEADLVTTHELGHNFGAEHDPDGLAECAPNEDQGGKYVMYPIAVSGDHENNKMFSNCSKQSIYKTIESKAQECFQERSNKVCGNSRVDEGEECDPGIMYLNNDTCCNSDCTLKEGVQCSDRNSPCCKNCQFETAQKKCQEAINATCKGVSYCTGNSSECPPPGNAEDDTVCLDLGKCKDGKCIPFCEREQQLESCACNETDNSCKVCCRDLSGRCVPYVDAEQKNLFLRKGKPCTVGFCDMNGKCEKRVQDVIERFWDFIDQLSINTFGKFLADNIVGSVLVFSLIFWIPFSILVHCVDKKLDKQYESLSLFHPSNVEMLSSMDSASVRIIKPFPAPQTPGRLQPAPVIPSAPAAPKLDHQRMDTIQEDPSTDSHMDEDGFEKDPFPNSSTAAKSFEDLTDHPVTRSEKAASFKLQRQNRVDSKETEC
# ADAM10 inh – ADAM10 inhibition, QFRET primary screen; O14672; recombinant ADAM10, EDANS/DABCYL FRET peptide cleavage, 3 h; inhibition, % at 7 µM; 370,000 compounds, 0.62% hits;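 active means inhibition above a per-campaign cutoff equal to the mean of compounds falling between control-based bounds plus 3 SD, cut at about 20% in these data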;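 further: 0% = DMSO wells while the 100% control is not disclosed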
# Hep lipid drop – modulators of hepatic lipid droplet formation | inhibition, % at 6.5 µM | AID 1656 | 240,000 compounds, 0.4% hits | AML12 mouse hepatocytes, oleate lipid droplets, BODIPY imaging;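 active means lipid droplet intensity inhibited by at least 50%, with more than 500 cells counted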
#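 Material – mouse AML12 hepatocyte cell line, fixed after treatment · Compound dosing – one dose, 6.5 µM compound · Times – compound with oleate, overnight · Measured by – Image-based BODIPY and DAPI two-channel analysis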
# MPTP block – inhibitors of mitochondrial permeability transition pore | isolated mouse mitochondria, Ca2+ swelling absorbance, 30 min | inhibition, % at 10 µM | 360,000 compounds, 1.4% hits | AID 602449;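 active means inhibition of 50% or more, scaled per plate between neutral and stimulator controls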;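 further: 0% = DMSO wells given calcium and 100% = 1 mM EGTA wells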
# V-ATPase pH – regulators of yeast V-ATPase proton transport; 350,000 compounds, 0.37% hits; S. cerevisiae, pHLuorin cytosolic pH fluorescence; response, % at 10 µM; in the data active means response mostly above about 7.3%, no sharp cut-off; inactive means mostly below about 5.4%; further: actives read high
# ADAM10 confirm – human ADAM10 inhibition, confirmation | ADAM10 QFRET peptide cleavage, EDANS fluorescence | AID 743208 | 2,100 compounds, 1% hits | inhibition, % at 6.95 µM | shares compounds with ADAM10 inh;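 active means inhibition above about 20% chosen separately for each screening run, limit read from the data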;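 further: 0% = DMSO wells and 100% = marimastat wells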
# ADAM17 ctr – inhibits human ADAM17 in ADAM10 exosite counter-screen; shares compounds with ADAM10 inh; 2,100 compounds, 0.5% hits; inhibition, % at 6.95 µM; ADAM17 QFRET peptide cleavage, EDANS fluorescence;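 active means mean triplicate inhibition above the solvent-only control wells' mean plus 3 SD, cut at about 12% in these data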;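 further: 0% = DMSO wells and 100% = marimastat wells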
# * = called active by the depositor; · = not tested or not shown; ! = not confirmed by another sample. This is a sample that favours compounds with a hit; in the whole collection about 3.1% have one here.
SMILES,aDG glyco up,ADAM17 inh,ADAM10 inh,Hep lipid drop,MPTP block,V-ATPase pH,ADAM10 confirm,ADAM17 ctr
O=C(NCC(=O)N1CCN(c2cccc(Cl)c2)CC1)c1ccc(Br)o1,1,-1,12,·,-1,-2,·,·
CCn1cc(CN(C)S(=O)(=O)c2cccc([N+](=O)[O-])c2)cn1,0,-2,0,-2,-1,-2,·,·
Cc1ccc(NC(=O)c2cccc(S(=O)(=O)N(C)c3ccccc3)c2)cc1S(=O)(=O)N1CCOCC1,1,8,21*,7,27,1,4,1
NC(=O)C(c1ccc(Cl)cc1)c1ccc(Sc2ccc(Cl)cc2)nn1 (stereo unspecified),0,4,23*,-20,1,-3,4,1
Cc1occc1C(=O)NNC(=O)C(c1ccccc1)c1ccccc1,0,5,28*,·,-1,2,-1,0
CN(C)c1ccc(NS(=O)(=O)c2ccc(-c3csnn3)cc2)cc1,0,1,25*,-43,23,-1,-2,0
CSCCC(NC(=O)c1ccccc1)C(=O)OCC(=O)Nc1ccc(C)c(Cl)c1 (stereo unspecified),0,4,32*,3,18,-1,6,1
O=C1C(=O)N(Cc2ccc(-c3ccccc3)cc2)c2ccc(OC(F)(F)F)cc21,·,2,15,·,·,·,·,·
O=C(CCc1ccc(S(=O)(=O)NC2CCCCC2)cc1)N(Cc1ccccc1)Cc1ccccc1,1,7,21*,·,-5,1,7,2
O=C(Nc1nnc(SCc2ccc(Cl)cc2)s1)c1cnccn1,0,-4,3,0,1,-2,·,·
COC(=O)C(Cc1cnc(Cl)s1)(C(=O)OC)c1ccc(C(F)(F)F)cc1[N+](=O)[O-],0,5,20*,-14,2,14,4,0
CC(C)NC(=O)N[C@H]1C[C@@H]2O[C@H](CO)CC[C@@H]2O[C@@H]1CCc1ccc(-c2ccccc2F)cc1,·,4,6,·,·,·,·,·
O=C(NNC(=S)Nc1ccc(Br)cc1)c1ccc(N2CCOCC2)c([N+](=O)[O-])c1,0,5,21*,-3,30,-1,1,0
Cc1c(C(=O)N(C)Cc2ccc(OC(F)F)cc2)oc2ccccc12,0,2,20*,-20,1,-5,2,0
CCc1ccc(N=Nc2ccc(O)c3[nH]cnc23)cc1,0,7,24*,·,3,0,2,1
Cc1cc(S(=O)(=O)N2CCc3ccccc3C2)ccc1F,0,2,22*,-2,0,4,1,1
O=C(Cn1nc(C(F)F)cc1C(F)F)NNC(=S)Nc1ccc([N+](=O)[O-])cc1,0,5,21*,-16,-2,-3,3,2
CCC(C)Sc1ccc([C@@H]2[C@@H]3C(=O)N(C)C(=O)[C@@H]3[C@]3(C(=O)OC)CCCCN23)cc1OC (stereo partly specified),0,3,5,·,1,-8,·,·
COc1cc(OC)c(NC(=S)Nc2cccc(C(C)=O)c2)cc1Cl,0,-3,-1,·,4,-1,·,·
O=C(NC1CCCCN(Cc2ccc(Cl)cc2)C1=O)c1cc(-c2ccccc2)no1 (stereo unspecified),·,2,7,·,·,·,·,·
C/C(=N\NC(=S)NCc1ccccc1)c1cccc(Br)c1,1,4,21*,1,1,-2,8,4
Cc1cccc(/C=C2\CCC(C3CCCC3)C2=O)c1 (stereo unspecified),1,-4,0,2,2,0,·,·
O=c1ccn([C@@H]2O[C@H](CNCc3ccc(-c4cc(C(F)(F)F)ccc4Cl)o3)[C@@H](O)[C@H]2O)c(=O)[nH]1,0,-4,-11,·,1,0,·,·
Cc1cc(NC(=O)C(C)SCC(=O)Nc2nnc(CC(C)C)s2)no1 (stereo unspecified),0,1,82*,·,-1,0,1,0
O=C(Nc1cccc(S(=O)(=O)N2CCCCCC2)c1)c1ccc(Cl)nc1,0,2,-8,·,4,-2,·,·
SMILES,aDG glyco up,ADAM17 inh,ADAM10 inh,Hep lipid drop,MPTP block,V-ATPase pH,ADAM10 confirm,ADAM17 ctr
O=C(NNC(=O)c1sc2ccccc2c1Cl)Nc1ccc(Cl)cc1,0,5,20*,·,1,4,0,0
CCCC(=O)N1CCC[C@]2(CC[C@H](CCC(C)=O)O2)C1,·,-5,-8,·,·,·,·,·
Cc1ccc(CN2CCCCC(NC(=O)c3ccc(-c4ccccc4)cc3)C2=O)cc1 (stereo unspecified),·,1,7,·,·,·,·,·
C/C(CC(=O)Nc1ccc([N+](=O)[O-])cc1)=N/NC(=O)C1C2CCCCC21 (stereo unspecified),0,0,6,16,6,-4,·,·
COC(=O)[C@]12C=CCN1[C@@H](c1ccc(Cl)cc1)c1c(c3ccccc3n1S(=O)(=O)c1ccc(C)cc1)C2,·,-15,-38,·,·,·,·,·
O=C(CSc1nnc(-c2cccc(Cl)c2)n1Cc1ccco1)Nc1ccc2c(c1)OCO2,·,4,6,·,·,·,·,·
C[C@@H]1[C@@H](O)C[C@@]2(C[C@H](O)c3cc(Cl)cc(Cl)c3O2)O[C@H]1c1ccccc1Cl,·,6,26*,·,·,·,5,2
CCn1cc(S(=O)(=O)N2CCN(Cc3ccc(F)cc3)CC2)cn1,0,-8,-23,13,1,3,·,·
CCOC(=O)N1CCN(C(=O)C[C@H]2C[C@@]3(C(=O)OC)C(=C[C@H](COCc4ccccc4)O[C@@H]3C)N(Cc3cccc4ccccc34)C2=O)CC1,·,3,7,·,·,·,·,·
Nc1[nH]c(C(=O)c2ccccc2)c(-c2ccc3c(c2)OCO3)c1C(=O)NCCc1c[nH]c2ccccc12,·,8,27*,·,·,·,6,3
COc1cc(NC(=S)Nc2cccc(Cl)c2Cl)c(OC)cc1Cl,0,-1,-2,·,14,-2,·,·
N#Cc1ccc(Cn2ccc3ccc(-c4ccc5ccn(Cc6ccc(C#N)cc6)c5c4)cc32)cc1,·,-6,-20,·,·,·,·,·
O=C1N(CCCO)CCC12CCC(c1ccccc1)CC2 (stereo unspecified),·,3,88*!,·,·,·,1,0
